Reference: BindingDB's records for doi:10.1021/jm990600c (University of California, 2000)
Counter-ions that a name gives are not always drawn.

Tests used:
[1] = molecular target: T1, Gag-Pol polyprotein [489-587] (Human immunodeficiency virus 1, UniProt P04585); test: Tested in vitro against strand -transfer (ST) activity in the presence of Mg2+ as the cationic cofactor
T1 construct: 489-587
In short: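 Strand transfer by purified recombinant HIV-1 integrase with Mg2+ as cofactor, monitored in a microtiter plate format with viral-end and target DNAs; product detected through a digoxygenin label in the DNA; compounds titrated.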

[2] = molecular target: T1, Gag-Pol polyprotein [489-587]; test: Inhibition of strand -transfer (ST) activity in the presence of Mn2+
In short: (§1)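 Purified recombinant HIV-1 integrase with DNAs mimicking one viral cDNA end and a target DNA, Mn2+ as the divalent cofactor; compounds titrated in. Terminal cleavage (3'-processing) and strand-transfer products resolved and read by gel assay.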

[3] = molecular target: T1, Gag-Pol polyprotein [489-587]; test: Inhibition of 3'-processing (TC) in the presence of Mn2+ in vitro; in short: as §1

Structure (SMILES)	IC50 [1]	IC50 [2]	IC50 [3]
CC1(C)CC2(CC(C)(C)c3cc(S(=O)(=O)O)c(O)cc32)c2cc(O)c(S(=O)(=O)O)cc21 [6,6'-dihydroxy-3,3,3',3'-tetramethyl-1,1'-spirobi[2,3-dihydro-1H-indene]-5,5'-disulfonic acid]	69 µM		
CC1(C)CC2(CC(C)(C)c3cc(OS(=O)(=O)O)c(OS(=O)(=O)O)cc32)c2cc(OS(=O)(=O)O)c(OS(=O)(=O)O)cc21 [3,3,3',3'-tetramethyl-1,1'-spirobi(indan)-5,5',6,6'-tetrol tetrasulfate]		2 µM	2.8 µM
CC1(C)CC2(CC(C)(C)c3ccc(O)cc32)c2cc(O)ccc21 [3,3,3',3'-tetramethyl-1,1'-spirobi[2,3-dihydro-1H-indene]-6,6'-diol]		231 µM	275 µM
CC1(C)CC2(CC(C)(C)c3cc([N+](=O)[O-])c(O)c([N+](=O)[O-])c32)c2cc(O)c([N+](=O)[O-])cc21 (centres undefined) [3,3,3',3'-tetramethyl-5,5',7'-trinitro-1,1'-spirobi[2,3-dihydro-1H-indene]-6,6'-diol]	47 µM	25 µM	44 µM
CC1(C)CC2(CC(C)(C)c3c(Br)c(O)c(O)c(Br)c32)c2c(Br)c(O)c(O)c(Br)c21 [4,4',7,7'-tetrabromo-3,3,3',3'-tetramethyl-1,1'-spirobi[2,3-dihydro-1H-indene]-5,5',6,6'-tetraol]	15 µM	1.78 µM	3.14 µM
CC1(C)CC2(CC(C)(C)c3cc(C=O)c(O)cc32)c2cc(O)c(C=O)cc21 [6,6'-dihydroxy-3,3,3',3'-tetramethyl-1,1'-spirobi[2,3-dihydro-1H-indene]-5,5'-dicarbaldehyde]	16 µM	6 µM	35 µM
CC1(C)CC2(CC(C)(C)c3c(Br)c(OS(=O)(=O)O)c(OS(=O)(=O)O)c(Br)c32)c2c(Br)c(OS(=O)(=O)O)c(OS(=O)(=O)O)c(Br)c21 [3,3,3',3'-tetramethyl-1,1'-spirobi(indan)-4,4',7,7'-tetrabromo-5,5',6,6'-tetrol tetrasulfate]	4 µM	0.35 µM	1.4 µM
CC1(C)CC2(CC(C)(C)c3cc(I)c(O)cc32)c2cc(O)c(I)cc21 [5,5'-diiodo-3,3,3',3'-tetramethyl-1,1'-spirobi[2,3-dihydro-1H-indene]-6,6'-diol]		3.12 µM	6.28 µM
CC1(C)CC2(CC(C)(C)c3cc(Br)c(O)cc32)c2cc(O)c(Br)cc21 [5,5'-dibromo-3,3,3',3'-tetramethyl-1,1'-spirobi[2,3-dihydro-1H-indene]-6,6'-diol]		10 µM	11 µM
CC1(C)CC2(CC(C)(C)c3cc(N)c(O)cc32)c2cc(O)c(N)cc21 [3,3,3',3'-tetramethyl-1,1'-spirobi(indan)-5,5'-diamino-6,6'-diol Dihydrochloric salt]	33 µM		
CC1(C)CC2(CC(C)(C)c3ccc(O)c(NC(N)=O)c32)c2cc(O)c(NC(N)=O)cc21 (centres undefined) [3,3,3',3'-tetramethyl-1,1'-spirobi(indan)-6,6'-dihydroxy-5,7'-bisurea]		350 µM	420 µM
CC1(C)CC2(CC(C)(C)c3cc(O)c(O)cc32)c2cc(O)c(O)cc21 [HIV-1 Integrase Inhibitor]		5 µM	17 µM
CC1(C)CC2(CC(C)(C)c3ccc(O)c([N+](=O)[O-])c32)c2cc(O)c([N+](=O)[O-])cc21 (centres undefined) [3,3,3',3'-tetramethyl-5,7'-dinitro-1,1'-spirobi[2,3-dihydro-1H-indene]-6,6'-diol]	100 µM	53 µM	47 µM
